Test results as given in ChEMBL document CHEMBL4038269, “Design, synthesis and evaluation of novel feruloyl-donepezil hybrids as potential multitarget drugs for the treatment of Alzheimer's disease” (Eur J Med Chem, 2017).
Active and inactive are the calls of the source.

Legend:
[1] = molecular target: Acetylcholinesterase (Electrophorus electricus) (UniProt O42275); assay: Inhibition of Electrophorus electricus AChE at 30 uM using acetylthiocholine iodide as substrate pretreated for 10 mins followed by substrate addition measured at 12 secs interval for 5 mins by Ellman's method relative to control
Method in brief: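 Enzyme (0.5 U/mL) with DTNB (10 mM) in 0.1 M sodium phosphate pH 7.4; compound at 30 μM preincubated 10 min, then acetylthiocholine or butyrylthiocholine iodide added ([…]); A412 read every 12 s for 5 min. Velocity as percent of vehicle control; means and pooled SD from 2-4 experiments in triplicate. DMSO ≤0.2% final.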

[2] = Metal chelating activity assessed as absorption maximum for compound-Cu2+ complex formation at 75 uM after 30 mins by UV-Vis spectrophotometric method (reference value: 237.2 nanometer); assay type: functional
Method in brief: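 UV-Vis spectra in ethanol of compound at 75 µM alone or after 30 min incubation with CuSO4, FeSO4, FeCl3 or ZnCl2 (150 µM). Absorption maxima recorded.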

SH-SY5Y [3] = assay: Neuroprotective activity in human SH-SY5Y cells assessed as reduction in amyloid beta (1 to 42)-induced exocytosis at 20 uM after 4 hrs by MTT dye based microscopic method; assay type: functional, cell-based
Method in brief: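 SH-SY5Y cells seeded at 3 x 10^4 cells/well, grown 24 h. Treated with compound (20 µM) plus Aβ1-42 oligomers (10 µM) for 4 h at 37 °C. Oligomers were prepared from HFIP-treated, DMSO-dissolved peptide and checked by TEM. MTT (5 mg/mL in PBS) added for 2 h. Cells inspected by light microscopy for needle-like exocytosed formazan crystals.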

Mus musculus = assay: Antinociceptive activity in carrageenan-induced Swiss mouse model of mechanical hyperalgesia at 100 umol/kg, po pretreated for 1 hr followed by carrageenan challenge measured at 3 hrs to 7 hrs post dose by Von Frey filament assay; assay type: functional, organism-based
Method in brief: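 Male Swiss mice (n=8) dosed orally with 100 µmol/kg or vehicle 1 h before intraplantar carrageenan (100 µg/paw). Mechanical threshold measured by up-and-down Von Frey method after 60 min acclimation on a wire screen. Started at 0.4 g filament, ≥6 trials at 10 s intervals, about 4 s per application. Reported as mean threshold in grams ± SEM.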

SH-SY5Y [4] = assay: Neuroprotective activity in human SH-SY5Y cells assessed as reduction in amyloid beta (1 to 42)-induced reactive oxygen species formation at 20 uM after 3 hrs by DHE probe based fluorescence microscopic method; assay type: functional, cell-based
Method in brief: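 SH-SY5Y cells on 8-well slides (1x10^4/well, 24 h) treated 3 h with compound (20 µM) and Aβ1-42 oligomers (10 µM) at 37 °C. Stained with dihydroethidium (10 µM, 30 min, dark), then 1 h in serum-free DMEM. Fluorescence imaged by microscopy; four random fields of 50–100 cells quantified in arbitrary units.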

[5] = Selectivity ratio of IC50 for equine serum BuChE to IC50 Electrophorus electricus AChE
Acetylcholinesterase = Acetylcholinesterase (Electrophorus electricus, UniProt O42275); assay: Non-competitive inhibition of Electrophorus electricus AChE using acetylthiocholine iodide as substrate pretreated for 10 mins followed by substrate addition measured at 12 secs interval for 5 mins by Ellman's method
Acetylcholinesterase, sequence (O42275 whole entry): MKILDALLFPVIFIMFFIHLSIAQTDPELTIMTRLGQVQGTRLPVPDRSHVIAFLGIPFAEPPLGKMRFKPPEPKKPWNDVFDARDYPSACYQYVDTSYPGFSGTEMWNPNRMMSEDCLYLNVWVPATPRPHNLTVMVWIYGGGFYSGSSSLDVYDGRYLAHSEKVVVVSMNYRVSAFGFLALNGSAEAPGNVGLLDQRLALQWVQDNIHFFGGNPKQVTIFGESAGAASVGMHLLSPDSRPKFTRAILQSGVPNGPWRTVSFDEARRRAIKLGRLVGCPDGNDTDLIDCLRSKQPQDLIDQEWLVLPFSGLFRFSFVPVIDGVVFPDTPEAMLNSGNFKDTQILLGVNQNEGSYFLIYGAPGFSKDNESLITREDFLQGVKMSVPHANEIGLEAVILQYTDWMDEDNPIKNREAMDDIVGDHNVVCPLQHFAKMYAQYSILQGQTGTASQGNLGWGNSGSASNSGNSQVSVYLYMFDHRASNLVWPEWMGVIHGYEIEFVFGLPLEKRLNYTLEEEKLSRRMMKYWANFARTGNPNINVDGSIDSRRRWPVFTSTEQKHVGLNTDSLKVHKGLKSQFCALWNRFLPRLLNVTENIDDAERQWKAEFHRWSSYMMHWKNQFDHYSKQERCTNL

Acetylcholinesterase (Electrophorus electricus), sequence (O42275 24-633 limits assumed): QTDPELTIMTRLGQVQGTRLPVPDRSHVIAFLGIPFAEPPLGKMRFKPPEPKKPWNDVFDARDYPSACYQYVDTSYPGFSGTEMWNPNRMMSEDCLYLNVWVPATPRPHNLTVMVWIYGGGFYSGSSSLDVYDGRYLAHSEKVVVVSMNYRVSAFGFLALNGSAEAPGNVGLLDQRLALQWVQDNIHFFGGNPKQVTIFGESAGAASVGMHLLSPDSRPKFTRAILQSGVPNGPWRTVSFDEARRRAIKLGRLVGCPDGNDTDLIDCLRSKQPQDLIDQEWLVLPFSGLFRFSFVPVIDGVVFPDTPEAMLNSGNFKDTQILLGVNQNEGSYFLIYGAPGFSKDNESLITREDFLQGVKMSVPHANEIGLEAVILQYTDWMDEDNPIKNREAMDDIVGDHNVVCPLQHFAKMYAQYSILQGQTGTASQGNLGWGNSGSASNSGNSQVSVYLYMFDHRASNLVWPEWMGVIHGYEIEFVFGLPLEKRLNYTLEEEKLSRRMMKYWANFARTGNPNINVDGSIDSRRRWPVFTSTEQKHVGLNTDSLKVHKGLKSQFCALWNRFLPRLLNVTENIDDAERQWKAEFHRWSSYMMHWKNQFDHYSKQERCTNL

COc1cc(/C=C/C(=O)OCC2CCN(Cc3ccccc3)CC2)ccc1O
inhibition [1]: 50% | Activity [2]: 248 nm | Activity (SH-SY5Y [3]): inactive | Activity (Mus musculus): Active | Activity (SH-SY5Y [4]): Active | Ratio IC50 [5]: 53 | Ki (Acetylcholinesterase): 1040 nM
